# Assay results published in ChEMBL document CHEMBL1123190, “Synthesis and biological evaluation of cyclic analogues of 1-carnitine as potential agents in the treatment of myocardial ischemia” (J Med Chem, 1986).
# Where “and” joins values, the source holds several entries; their conditions need not be identical. Identical values can stand only once.
# Biological target: T1, Mitochondrial carnitine/acylcarnitine carrier protein (Rattus norvegicus) (UniProt P97521)
# T1 sequence (whole entry): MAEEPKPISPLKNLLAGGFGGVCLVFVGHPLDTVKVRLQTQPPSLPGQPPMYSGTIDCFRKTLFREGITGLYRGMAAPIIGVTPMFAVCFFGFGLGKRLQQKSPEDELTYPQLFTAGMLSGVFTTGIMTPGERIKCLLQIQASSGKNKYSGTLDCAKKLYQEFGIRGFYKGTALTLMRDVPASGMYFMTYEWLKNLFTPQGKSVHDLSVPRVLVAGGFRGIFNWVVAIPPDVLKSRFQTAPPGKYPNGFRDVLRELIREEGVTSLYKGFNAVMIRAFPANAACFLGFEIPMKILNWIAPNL
# Test: Affinity of compound towards the carnitine/acylcarnitine translocase was determined by monitoring the efflux of [14C]L-carnitine from isolated rat heart mitochondria at 3 mM conc.
# In short: (§1)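 Isolated rat heart mitochondria (differential centrifugation) in 200 mM D-mannitol/50 mM Tris-HCl pH 7.4 with rotenone, oligomycin and antimycin A were loaded with l-carnitine plus [14C]-l-carnitine for 3 min at 28 °C, then washed. Compound at 3 or 50 mM, or water control, was added; efflux ran 1 min on ice and was quenched with mersalyl. Supernatant was scintillation-counted, and % efflux was calculated against control and total radioactivity. Mean of three.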
SMILES,Experimental DPM,Total DPM,Trans [%]
C[N+]1(C)C[C@H](O)C[C@H]1C(=O)O,4930,12200,3.16
C[N+]1(C)CCCC(C(=O)O)C1 (stereo not given),4030,10900,0
C[N+](C)(C)[C@@H]1CCCC[C@H]1C(=O)O,4170,10900,0
C[N+]1(C)CCC[C@H]1C(=O)[O-],–,12200,3.17
C[N+]1(C)CCCCC1C(=O)O (stereo not given),3850,10900,0
C[N+](C)(C)CC(O)CC(=O)[O-] (stereo not given),11800,12200,94.2

# Biological target: T1, Mitochondrial carnitine/acylcarnitine carrier protein (Rattus norvegicus)
# Test: Affinity of compound towards the carnitine/acylcarnitine translocase was determined by monitoring the efflux of [14C]L-carnitine from isolated rat heart mitochondria
# In short: as §1
row,SMILES,Experimental DPM
1,O=C(O)C1CCCCN1 (stereo not given),4280
2,C[N+]1(C)CCC[C@H]1C(=O)[O-],5570
3,NCC(O)CC(=O)O (stereo not given),4220
4,O=C(O)C1CCCNC1 (stereo not given),4130
5,CCCCCCCCCCCCCCCC(=O)OC(CN)CC(=O)O (stereo not given),3470
6,O=C(O)[C@@H]1C[C@@H](O)CN1,5350
7,CCCCCCCCCCCCCCCC(=O)O[C@@H]1C[C@@H](C(=O)O)[N+](C)(C)C1,5890 and 8870
8,O=C(O)[C@@H]1CCCN1,5050
